Reference: ChEMBL document CHEMBL4513216, “Probing the Open Global Health Chemical Diversity Library for Multistage-Active Starting Points for Next-Generation Antimalarials” (ACS Infect Dis, 2020)

Assay: Toxicity liver stage against HepG2, at 10uM
Assay type: cell-based
Parameters: test concentration 10 uM, cell line HepG2-A16-CD81EGFP
Details: human, HepG2-A16-CD81EGFP cells; read-out: INHIBITION
Procedure, shortened: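 Uninfected HepG2-A16-CD81EGFP cells, 3 × 10^3 per well, 1536-well, plated on prespotted compound at 10 μM final, parasite-free screening media added to match infected plates; puromycin 10 μM positive, DMSO 0.5% negative; run in parallel with 48 h PbLuc assay at 37 °C, 5% CO2; viability by CellTiter-Glo luminescence, normalized to controls.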

Compound	cytotoxicity at 10 µM [%]
Cc1cc(=O)n2nc(Oc3ccc(C#N)cc3Cl)sc2n1	1.15
Cc1ccccc1OCCn1cnc2oc(C)c(C(=O)O)c2c1=O	11
CN(C)[C@H]1C[C@@H](Cc2cc(CO)on2)C1(C)C	0.994
CC(C)(O)CN1CCC(=O)N(Cc2ccco2)Cc2cc(F)ccc21	-3.66
COCCn1ccc2cc(C(=O)NC3CCOC(C)(C)C3)ccc21 (configuration not stated)	-0.508
Cc1ccccc1-n1ncc2c(=O)n(CCN3CCCC3)cnc21	-11.3
Cc1ccc(NC(=O)NCCn2cnc(C)c(C)c2=O)cc1F	3.22
COC(=O)c1ccc(S(=O)(=O)NCC(C)(O)c2cccs2)cc1 (configuration not stated)	-6.87
CCOC(=O)N1CCC(Oc2ccc(C(F)(F)F)cn2)CC1	7.5
O=C(COc1ccccc1F)NCCC(O)c1ccoc1 (configuration not stated)	-13.4
COCCN(C)C(=O)c1ccc2onc(-c3coc(C)n3)c2c1	-144
CCOc1ncnc2c1CCN(S(=O)(=O)C1CC1)CC2	3.42
Cc1cnc2n(c1=O)CC(C(=O)Nc1ccccc1Cl)CS2 (configuration not stated)	-10.7
CCCNC(=O)c1cc2c(nc1O)CCC(C)C2 (configuration not stated)	0.717
Cc1cc(N2CCC(O)(CN(C)C(=O)CCCN)C2)c2cnccc2n1 (configuration not stated)	-8.65
CC1(c2ncc(CN3CCN(c4ccccn4)CC3)cn2)CCCCO1 (configuration not stated)	2.68
COCC(=O)N1CCCC1c1nc(C)c2c(n1)N(CC(C)C)C(=O)CC2 (configuration not stated)	1.6
Cn1cc(C(=O)N2CCCC(c3ccncc3)C2)cn1 (configuration not stated)	-13
Cc1nc(CN(Cc2ccccc2F)C2CCC2)no1	6.95
CN1CCCN(S(=O)(=O)c2cn(C)cn2)c2cc(Cl)ccc21	2.14
COc1c(C)cnc(CN2CCn3c(nnc3C(C)C)C2)c1C	5.56

Compound	cytotoxicity at 10 µM [%]
Cc1nccn1-c1cc(CNS(=O)(=O)N2CCCC(C)C2)ccn1 (configuration not stated)	-2.42
CN(CC(O)C(F)(F)F)C(=O)Nc1cccc(N2CCCC2)c1 (configuration not stated)	5.48
CCS(=O)(=O)N1Cc2ccccc2CC1C(=O)OCc1c(C)noc1C (configuration not stated)	-9.26
CCc1ccc(-c2noc(Cn3nc(C(N)=O)ccc3=O)n2)cc1	-4.22
CN1CCOC(CNC(=O)C2(c3cccc(C(F)(F)F)c3)CCCC2)C1 (configuration not stated)	-4.22
CC(=O)c1c(C)cc(C)c(Cn2ccnc2S(C)(=O)=O)c1C	-0.657
Cc1ccnc(N2CCCC(c3noc(C(C)C)n3)C2)n1 (configuration not stated)	21.9
CC(Cn1ccnc1)NS(=O)(=O)c1ccc(C#N)c(Cl)c1 (configuration not stated)	-9.97
COc1ccccc1NC(=O)Cc1c(C)nc2c(c1C)c(=O)[nH]n2C	-1.68
OC(CNc1cncc(OCc2ccccc2)n1)c1ccco1 (configuration not stated)	-1.53
CCN1CCC(NC(=O)CN2CCCCC2Cn2cccn2)CC1 (configuration not stated)	-2.71
COc1cccc(CN(C)C(=O)CCC(=O)c2ccccc2)c1OC	-3.62
CCOc1ccc(NC(=O)N2CCOC(C(N)=O)C2)cc1Cl (configuration not stated)	-140
Cc1ccc(C(=O)N(C)Cc2nccn2CC(F)(F)F)cn1	2.52
COCCN(Cc1cccc(C#N)c1)Cc1nnsc1Cl	7.96
CCCc1nn(C2CCCN(C(C)C)C2=O)c(=O)o1 (configuration not stated)	-6.11
O=C(CNc1ccc(F)cc1OCC(F)(F)F)NCc1ccco1	7.35
CCn1nc(C(=O)N2CCCC2c2noc(C)n2)ccc1=O (configuration not stated)	4.99
Cc1nc(C(NC(=O)CC(F)(F)F)c2ccc(Cl)cc2)no1 (configuration not stated)	9.83
Cc1ccc(NCc2cccc3cn[nH]c23)cc1OC1CCOC1 (configuration not stated)	1.44
Cn1ccnc1CCNC(=O)C1CCCN(Cc2cccc(F)c2)C1 (configuration not stated)	-6.87

Compound	cytotoxicity at 10 µM [%]
COC(=O)C1CCCN1C(=O)c1ccc(-n2nc(C)cc2C)cc1 (configuration not stated)	-10.5
CC(C)C(C(=O)N1CCN(Cc2ccncc2)CC1)n1cncn1 (configuration not stated)	-13
Cc1nc2cc(O)nn2c(C)c1CCC(=O)N(C)Cc1cscn1	-2.64
O=C(O)c1cccc(N2C[C@H](NC(=O)C3CCOCC3)[C@@H](C3CC3)C2)n1	-4.31
CCCS(=O)(=O)N1CCC2(CCCN(Cc3cccc(F)c3F)C2=O)C1 (configuration not stated)	10.3
CCNC(=O)[C@@H]1C[C@@H](NC(=O)c2ccsc2)CN1CCCSC	-117
O=C(CN1CCc2ccccc2C1)NCc1cc2n(n1)CCCNC2	2.22
COCCN(Cc1cccc(O)c1)Cc1ccccc1F	4.73
Cc1nnc(CN2CCN(C)C3(CCC(=O)N(CCO)CC3)C2)s1 (configuration not stated)	-14.9
O=C(C1CCC1)N1CCCn2nc(CNc3ncccn3)cc2C1	-123
CC(C)CN(Cc1ccc(O)c(C(=O)O)c1)Cc1cnn(C)c1	-3.86
Nc1ccnc(N2CCC(c3nccn3CC3CC3)CC2)n1	-0.0638
CCC(=O)N1CCC(c2nnc(Cn3cccn3)n2C2CC2)CC1	-12.6
O=C(O)C(c1ccc2c(c1)OCO2)N1CCC(C(=O)N2CCCC2)CC1 (configuration not stated)	4.22
C[C@@H]1CN(C(=O)c2ccc(C#N)nc2)CC[C@@]1(O)C1CCOCC1	-11.5
CSCCCN1CC[C@@H](NC(=O)c2cnccn2)[C@H](O)C1	-14.6
CC(NC(=O)NCCCn1cncn1)c1ccc(C(F)(F)F)cc1 (configuration not stated)	-7.1
Cc1nc(C2CCCN2C(=O)c2ccc(N(C)C)nn2)no1 (configuration not stated)	-12.9
Cc1cc(C)n(CC2CCCN2CCCc2nc3ccccc3o2)n1 (configuration not stated)	-10.9
COc1ccc(OCCNC(=O)N2CCS(=O)(=O)CC2)cc1	-6.95
COc1c(CNC(c2cccc(F)c2)c2nccn2C)c(C)nn1C (configuration not stated)	-9.19

Compound	cytotoxicity at 10 µM [%]
O=C(CCc1nnc(-c2ccccc2)o1)N1CCN(CC2CC2)CC1	-13.7
CCc1nc(C2CCCN2C(=O)c2csc(NC(C)=O)n2)no1 (configuration not stated)	-5.12
OCc1ccccc1CNCC1CNc2ccnn2C1 (configuration not stated)	-11.9
O=C(NCCCn1nc2ccccn2c1=O)Nc1ccc(F)cc1F	-7.43
O=C(c1cc2cc(F)ccc2[nH]1)N1CCC(Nc2ccc(F)cc2)CC1	-7.36
COCC(c1cccc(C(F)(F)F)c1)N(C)C(=O)c1cc(C)no1 (configuration not stated)	0.0161
Cc1noc(C)c1CN1CCN(Cc2nccn2C)CC1	-4.93
CC(C)c1nnc(NC(=O)NCc2ccnc(N(C)C)c2)s1	7.29
Cc1ccc(CN(CCCn2ccnc2)Cc2cnc(N(C)C)nc2)s1	-12.6
COCc1nn(C)c2c1CCN(Cc1cnn(C)c1)C2	-4.37
Cc1nc(-c2ccnc(N3CCNCC3)n2)no1	2.63
CC(C)CN1CCC2(C=C(C(=O)N3CCCC3)c3ccccc32)CC1	-3.12
c1ncn(Cc2cn3c(n2)CN(CC2CCCC2)CC3)n1	-127
CC(C)OCc1nn(C)c2c1CCN(Cc1ccco1)C2	-115
CN(C)[C@@H]1CCN(C(=O)Cc2cccs2)[C@H]1Cc1cnn(C)c1	-72.2
COc1ccccc1CN1CC[C@H]2C[C@@H](C(=O)N3CCCC3)O[C@H]2C1	7.28
COc1cc(C2CC(=O)c3c(O)cc(O)cc3O2)ccc1O (configuration not stated)	-0.537
CNC1CCC2(CC1)CNC(=O)c1cc(C)ccc1O2 (configuration not stated)	-9.28
Cc1ccccc1CNC(=O)N1C[C@@H]2C[C@H](C(=O)N3CCCC3)[C@H](C1)O2	5.68
